inhibition, Activity and IC50 data for 4 compounds are collected here from ChEMBL document CHEMBL1155746, “Isolation of new protein phosphatase inhibitors from two cyanobacteria species, Planktothrix spp” (J Nat Prod, 2001).

Usually inhibition stands for the percentage by which the read-out fell short of the control. A higher inhibition goes with a strong effect. A word on the IC50: it is the concentration needed to halve the response being measured.

Active and inactive are the calls of the source. The calls are words filed in the database; no cut-off is given here. *1 amine or outer side, *2 acyl side, *3 side chain or, on linkers, in order; H or OH if unused. Where a SMILES comes first, the peptide text is derived from it. Bridges are numbered along the chain shown (N, C = ends). [ ]: non-standard residue; d: D form. hTyr = N[C@@H](CCc1ccc(O)cc1)C(=O)O; aIle = CC[C@@H](C)[C@H](N)C(=O)O; NMeA = CN[C@@H](C)C(=O)O; CO = O=C([*:1])[*:2]

The species named for one test is Oryctolagus cuniculus. The test can be described thus: Inhibition of rabbit skeletal muscle PP1 at 100 ug/mL by liquid scintillation counter. The method in brief: (§1)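 Enzyme at 0.05 unit/50 µL was incubated with 32P-labelled myelin basic protein, which had been phosphorylated using cAMP-dependent kinase catalytic subunit and γ-[32P]ATP. Reactions ran at 30 °C for 10 min in duplicate and were stopped with 20% trichloroacetic acid on ice. Released 32Pi in the supernatant was counted by liquid scintillation. The control received MeOH.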

For the next test, the species on record is Homo sapiens. The test can be described thus: Inhibition of human red blood cells PP2A at 100 ug/mL by liquid scintillation counter. The method in brief: as §1
A short description of test [1]: Inhibition of PTP-S2 expressed in Escherichia coli JM109 at 100 ug/mL.
Test [2] has as its target Dual specificity protein phosphatase 3 (Homo sapiens) (UniProt P51452). The test can be described thus: Inhibition of human dual specificity protein phosphatase VHR expressed in Escherichia coli JM109 at 100 ug/mL.
In test [3] the target is T1, M-phase inducer phosphatase 2 (Homo sapiens) (UniProt P30305).
T1 sequence (whole entry): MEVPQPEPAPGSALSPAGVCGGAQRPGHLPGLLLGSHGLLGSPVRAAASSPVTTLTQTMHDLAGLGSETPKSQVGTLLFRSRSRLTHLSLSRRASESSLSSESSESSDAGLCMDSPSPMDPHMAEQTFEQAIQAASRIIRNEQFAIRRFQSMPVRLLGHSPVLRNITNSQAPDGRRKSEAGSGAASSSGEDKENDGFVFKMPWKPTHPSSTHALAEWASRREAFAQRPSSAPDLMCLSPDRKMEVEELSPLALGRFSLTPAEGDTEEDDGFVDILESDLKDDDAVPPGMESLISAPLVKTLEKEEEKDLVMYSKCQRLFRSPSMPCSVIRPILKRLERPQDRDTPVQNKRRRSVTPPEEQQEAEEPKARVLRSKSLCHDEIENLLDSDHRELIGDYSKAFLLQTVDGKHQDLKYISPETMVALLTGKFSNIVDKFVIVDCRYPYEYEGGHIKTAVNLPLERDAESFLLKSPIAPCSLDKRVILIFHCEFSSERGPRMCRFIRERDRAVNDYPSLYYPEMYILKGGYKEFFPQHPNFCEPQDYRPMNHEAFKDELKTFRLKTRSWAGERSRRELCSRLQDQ
Briefly: Inhibition of human dual specificity protein phosphatase Cdc25B expressed in Escherichia coli BL21 (DE3) at 100 ug/mL. The method in brief: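 The catalytic subunit was expressed from pET21b and purified. Substrate was 200 µM 3-O-methylfluorescein phosphate in 100 mM Tris-HCl, 40 mM NaCl, 1 mM dithiothreitol, 20% glycerol, pH 8.2, at 37 °C for 20 min. Reactions were stopped with 6 M guanidine-HCl/1 M MES, pH 5.5, and the absorbance increase at 477 nm was read. The control received MeOH.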

Test [4] in a line: Inhibition of rabbit skeletal muscle PP1. Set-up: species or system Oryctolagus cuniculus. The method in brief: as §1
Test [5] can be described thus: Inhibition of human red blood cell PP2A. The procedure, abridged:
as §1

Sequence of Dual specificity protein phosphatase 3 (Homo sapiens) (P51452 whole entry, looked up): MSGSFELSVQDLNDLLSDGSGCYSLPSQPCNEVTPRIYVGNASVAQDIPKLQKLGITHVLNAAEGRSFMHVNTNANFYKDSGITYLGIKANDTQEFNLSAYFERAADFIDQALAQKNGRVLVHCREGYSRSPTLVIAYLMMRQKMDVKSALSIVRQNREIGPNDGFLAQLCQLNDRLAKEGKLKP

`CSCC[C@@H]1NC(=O)[C@H](NC(=O)N[C@@H](CCCNC(=N)N)C(=O)O)CCCCNC(=O)[C@H](Cc2ccccc2)NC(=O)[C@H](C)N(C)C(=O)[C@H](CCc2ccc(O)cc2)NC1=O` ({Arg-CO}-[dK]M[hTyr][NMeA]F; lactam 1-C): the inhibition in the test listed under Oryctolagus cuniculus worked out at 43.3%; in the test filed under Homo sapiens, 62.8%. The outcome in test [1], in test [2] and in test [3] was inactive.

As for `CC[C@H](C)[C@@H]1NC(=O)[C@H](NC(=O)N[C@@H](CCCNC(=N)N)C(=O)O)CCCCNC(=O)[C@H](Cc2ccccc2)NC(=O)[C@H](C)N(C)C(=O)[C@H](CCc2ccc(O)cc2)NC1=O` ({Arg-CO}-[dK]I[hTyr][NMeA]F; lactam 1-C), the inhibition turned out to be 38.1% in the test filed under Oryctolagus cuniculus and 41.5% in the test filed under Homo sapiens. Moreover, the outcome in test [1], in test [2] and in test [3] was inactive.

Consider `CC[C@@H](C)[C@@H]1NC(=O)[C@H](NC(=O)N[C@@H](Cc2ccc(O)cc2)C(=O)O)CCCCNC(=O)[C@H](Cc2ccccc2)NC(=O)[C@H](C)N(C)C(=O)[C@H](CCc2ccc(O)cc2)NC1=O` ({Tyr-CO}-[dK][aIle][hTyr][NMeA]F; lactam 1-C), for which the inhibition in the test listed under Oryctolagus cuniculus is 11.2%; in the test filed under Homo sapiens it was 9.6%. Moreover, the result in test [1], in test [2] and in test [3] was inactive.

As to `CC[C@H](C)[C@@H]1NC(=O)[C@H](NC(=O)N[C@@H](CCCNC(=N)N)C(=O)O)CCCCNC(=O)[C@H](Cc2ccccc2)NC(=O)[C@H](CCc2ccc(O)cc2)N(C)C(=O)[C@H](CCc2ccc(O)cc2)NC1=O` [OSCILLAMIDE C], the inhibition in the test listed under Oryctolagus cuniculus turned out to be 97.3%; in the test filed under Homo sapiens, 98.4%. The IC50 in test [4] came to 0.9 µM; in test [5], 1.33 µM. Moreover, the outcome in test [1], in test [2] and in test [3] was inactive.
